PMC7993274 (Clinical and Translational Science, 2020)

What was measured:
OATP1B1 = conditions: cited from earlier work
[1] = Plasma PK, single ascending dose; type: in vivo, human; conditions: for t1/2: arithmetic mean (SD); for AUCinf (dn) / Cmax (dn): dose normalized; for AUCinf (dn) / Cmax (dn) / AUCinf / Cmax: geometric mean (CV %); for Tmax: median (range)
Method in brief: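 Healthy volunteers were randomized 3:1 to test compound or placebo, given as a single oral dose of 3–1,600 mg (tablets; suspension for 3 mg) after an overnight fast of ≥8 h. Plasma was sampled predose and at 0.5–72 h. Assay LLOQ was 1 ng/mL. Parameters came from noncompartmental analysis, were dose-normalized to 1 mg, and were reported as geometric mean (CV), with Tmax excepted.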

[2] = Treatment-emergent adverse events, MAD period and b.i.d. cohort; type: in vivo, human
Method in brief: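 Double-blind, placebo-controlled study in healthy men and nonchildbearing women aged 18–55 y. The SAD period gave one fasted oral dose; the MAD period gave fed dosing q.d. for 10 days, plus a separate b.i.d. cohort. TEAEs, serious AEs and discontinuation AEs were monitored ≥28 days after the last dose. Vital signs, physical exam, 12-lead ECG, hematology, clinical chemistry and urinalysis were also recorded. Data summarized descriptively.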

[3] = SAD 1,600 mg single dose fasted

## Cn1cc(-c2cn3nccc3c(-c3cnn([C@]4(CC#N)C[C@@H](C#N)C4)c3)n2)cn1 [PF‐06826647]
OATP1B1
  inhibition of transporter protein OATP1B1: minimal inhibition
[1]; SAD 3 mg single dose fasted
  t1/2: 3.6 (1.3) hour
  AUCinf (dn): 15.9 (59) ng.hour/mL/mg
  Cmax (dn): 2.6 (38) ng/mL/mg
  AUCinf: 47.6 (59) ng.hour/mL
  Cmax: 7.8 (38) ng/mL
  Tmax: 2.0 (1.0–2.0) hour
[1]; SAD 10 mg single dose fasted
  t1/2: 6.0 (1.9) hour
  AUCinf (dn): 36.9 (67) ng.hour/mL/mg
  Cmax (dn): 4.7 (35) ng/mL/mg
  AUCinf: 369.3 (67) ng.hour/mL
  Cmax: 47.1 (35) ng/mL
  Tmax: 2.0 (1.0–4.0) hour
[1]; SAD 30 mg single dose fasted
  t1/2: 19.7 (9.5) hour
  AUCinf (dn): 28.3 (41) ng.hour/mL/mg
  Cmax (dn): 2.6 (34) ng/mL/mg
  AUCinf: 848.4 (40) ng.hour/mL
  Cmax: 77.9 (34) ng/mL
  Tmax: 2.0 (1.0–4.0) hour
[1]; SAD 100 mg single dose fasted
  t1/2: 38.8 (36.0) hour
  AUCinf (dn): 15.8 (42) ng.hour/mL/mg
  Cmax (dn): 1.7 (55) ng/mL/mg
  AUCinf: 1,582.0 (42) ng.hour/mL
  Cmax: 166.8 (55) ng/mL
  Tmax: 2.0 (2.0–6.0) hour
[1]; SAD 400 mg single dose fasted
  t1/2: 16.3 (9.3) hour
  AUCinf (dn): 7.6 (65) ng.hour/mL/mg
  Cmax (dn): 1.0 (62) ng/mL/mg
  AUCinf: 3,056.0 (65) ng.hour/mL
  Cmax: 404.8 (62) ng/mL
  Tmax: 2.0 (0.5–4.0) hour
[1]; [3]
  t1/2: 22.2 (24.6) hour
  AUCinf (dn): 7.4 (25) ng.hour/mL/mg
  Cmax (dn): 0.8 (25) ng/mL/mg
  AUCinf: 11,790.0 (25) ng.hour/mL
  Cmax: 1,218.0 (25) ng/mL
  Tmax: 2.0 (0.5–4.0) hour
[1]; SAD doses of 3–10 mg
  dose proportionality of AUCinf and Cmax: greater than dose‐proportional
[1]; SAD doses of 10–400 mg
  dose proportionality of AUCinf and Cmax: less than dose‐proportional
[1]; SAD doses of 400–1,600 mg
  dose proportionality of AUCinf and Cmax: dose‐proportional
[1]; fasted state, SAD, overall
  median Tmax: 2 h
[2]; MAD 30 mg q.d. (n = 6)
  AEs: 2 n
  AEs leading to permanent discontinuation of study drug: 0 n
  AEs leading to study drug dose reduction or interruption: 0 n
  Participants with AE: 2 (33.3) n (%)
  Participants with TEAEs: Alanine aminotransferase increased: 0 n (%)
  Participants with TEAEs: Blood creatinine increased: 0 n (%)
  Participants with TEAEs: Constipation: 1 (16.7) n (%)
  Participants with TEAEs: Dysuria: 0 n (%)
  Participants with TEAEs: Gastrointestinal disorders (SOC): 2 (33.3) n (%)
  Participants with TEAEs: Headache: 0 n (%)
  Participants with TEAEs: Investigations (SOC): 0 n (%)
  Participants with TEAEs: Nausea: 1 (16.7) n (%)
  Participants with TEAEs: Nervous system disorders (SOC): 0 n (%)
  Participants with TEAEs: Renal and urinary disorders (SOC): 0 n (%)
  SAEs: 0 n
  Severe AEs: 0 n
[2]; MAD 100 mg q.d. (n = 6)
  AEs: 1 n
  AEs leading to permanent discontinuation of study drug: 0 n
  AEs leading to study drug dose reduction or interruption: 0 n
  Participants with AE: 1 (16.7) n (%)
  Participants with TEAEs: Alanine aminotransferase increased: 0 n (%)
  Participants with TEAEs: Blood creatinine increased: 1 (16.7) n (%)
  Participants with TEAEs: Constipation: 0 n (%)
  Participants with TEAEs: Dysuria: 0 n (%)
  Participants with TEAEs: Gastrointestinal disorders (SOC): 0 n (%)
  Participants with TEAEs: Headache: 0 n (%)
  Participants with TEAEs: Investigations (SOC): 1 (16.7) n (%)
  Participants with TEAEs: Nausea: 0 n (%)
  Participants with TEAEs: Nervous system disorders (SOC): 0 n (%)
